We go through 13 compounds from ChEMBL document CHEMBL1131298 (J Med Chem, 1998).

Each structure is given as a SMILES string. A value given as a limit tells only on which side of the number the result lay.

The nature of data set [1]: Cytotoxicity was evaluated against LS174T-stCPG2(Q)3-expressing cell clone. The conditions noted are these: Homo sapiens. The format is functional. The method in brief:
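LS174T colon cells stably transfected with surface-tethered mutant CPG2 (stCPG2(Q)3) plasmid; 2 × 10^6 cells seeded, confluent at 48 h. Compound added from DMSO stock in full medium, a similar dose re-added after 1 h, then 20 h more. Cells reseeded in quadruplicate at ~2 × 10^3/well, grown to control confluence; sulforhodamine-B at 590 nm, IC50 by interpolation.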

Data set [2] can be described thus: Kinetic parameter (half-life prodrug/drug) was evaluated. It counts as ADME. The method, boiled down:
(§1)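 10 mM stocks diluted 100-fold to 100 µM in CPG2 assay buffer (100 mM Tris-HCl pH 7.3, 260 µM ZnCl2) at 37 °C. Remaining starting material followed by isocratic C18 HPLC in 10 mM ammonium acetate pH 5.0/methanol, UV at compound-specific wavelength, via repeat injections every 7.5 min or fresh-vial injections every 1 min.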

Data set [3] is described as follows: Kinetic parameter(rate of catalysis) was evaluated. The format is ADME.
A short description of data set [4]: Kinetic parameter (half-life) was evaluated; NA ='Not applicable'. The format is ADME. The method in brief:
as §1

`O=C(O)CC[C@H](NC(=O)Nc1ccc(COC(=O)Nc2ccc(N(CCF)CCF)cc2)cc1)C(=O)O`: it took 184 µM to reach half-maximal inhibition in data set [1] (IC50). Also, the T1/2 in data set [2] is 0.4 min. In data set [3], this compound showed a k cat of 50 s⁻¹.

Consider `O=C(O)CC[C@H](NC(=O)Nc1ccc(COC(=O)Nc2ccc(N(CCCl)CCCl)cc2)cc1)C(=O)O`, for which 0.46 µM corresponded to half-maximal inhibition in data set [1] (IC50). Further, the T1/2 in data set [2] is on record as 7.6 min. In data set [3], this compound returned a k cat of 50 s⁻¹.

`O=C(O)CC[C@H](NC(=O)Oc1ccc(COC(=O)Oc2ccc(N(CCCl)CCCl)cc2)cc1)C(=O)O`: it took 0.42 µM to reach half-maximal inhibition in data set [1] (IC50). For the same compound, in data set [2], the T1/2 is 13.7 min. Also, in data set [3], the k cat was < 10 s⁻¹.

`O=C(O)CC[C@H](NC(=O)Nc1ccc(COC(=O)Oc2ccc(N(CCCl)CCCl)cc2)cc1)C(=O)O`: in data set [1], half-maximal inhibition (IC50) was put at 0.48 µM. For the same compound, in data set [2], the T1/2 is reported as 0.3 min. For the same compound, the k cat in data set [3] was < 10 s⁻¹.

`Nc1ccc(N(CCF)CCF)cc1`: half-maximal inhibition in data set [1] (IC50) was put at 121 µM.

With `O=C(O)CC[C@H](NC(=O)Oc1ccc(CO)cc1)C(=O)O`, in data set [4], the T1/2 result is on record as “Not Active”. In data set [3], this compound registered a k cat of 140 s⁻¹.

For `O=C(O)CC[C@H](NC(=O)Oc1ccc(COC(=O)Nc2ccc(N(CCCl)CCCl)cc2)cc1)C(=O)O`, in data set [1], inhibition was half-maximal at 0.62 µM (IC50). Moreover, the T1/2 in data set [2] came out at 8.1 min. Besides, the k cat in data set [3] is < 10 s⁻¹.

In the case of `O=C(O)CC[C@H](NC(=O)Oc1ccc(COC(=O)Oc2ccc(N(CCF)CCF)cc2)cc1)C(=O)O`, the T1/2 result in data set [4] is “Not Active”. In data set [1], the IC50 (commonly the concentration at which inhibition is half-maximal) turned out to be 128 µM. In data set [3], the k cat is < 10 s⁻¹.

Compound `CS(=O)(=O)OCCN(CCCl)c1ccc(C(=O)O)cc1` had a concentration for half-maximal inhibition (IC50) in data set [1] of 27.8 µM.

Consider `Oc1ccc(N(CCF)CCF)cc1`, for which the T1/2 entry in data set [4] was “Not Active”. This compound had an IC50 in data set [1] of 323 µM.

As to `O=C(O)CC[C@H](NC(=O)Nc1ccc(COC(=O)Oc2ccc(N(CCF)CCF)cc2)cc1)C(=O)O`, in data set [1], the IC50 came to 264 µM. The T1/2 in data set [2] is on record as < 10 min.

Compound `O=C(O)CC[C@H](NC(=O)Nc1ccc(CO)cc1)C(=O)O` had a k cat in data set [3] of 65.4 s⁻¹.

`O=C(O)CC[C@H](NC(=O)Oc1ccc(COC(=O)Nc2ccc(N(CCF)CCF)cc2)cc1)C(=O)O`: the T1/2 entry in data set [4] is “Not Active”. The concentration for half-maximal inhibition (IC50) in data set [1] turned out to be 257 µM. The same compound returned a k cat in data set [3] of 50 s⁻¹.
